# Results: ChEMBL document CHEMBL4513216, “Probing the Open Global Health Chemical Diversity Library for Multistage-Active Starting Points for Next-Generation Antimalarials” (ACS Infect Dis, 2020)
# Test: Toxicity liver stage against HepG2, at 10uM
# Type: cell-based
# Design: test concentration 10 uM, cell line HepG2-A16-CD81EGFP
# Conditions: human, HepG2-A16-CD81EGFP cells; read-out: INHIBITION
# In short: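 Uninfected HepG2-A16-CD81EGFP cells, 3 × 10^3 per well, 1536-well, plated on prespotted compound at 10 μM final, parasite-free screening media added to match infected plates; puromycin 10 μM positive, DMSO 0.5% negative; run in parallel with 48 h PbLuc assay at 37 °C, 5% CO2; viability by CellTiter-Glo luminescence, normalized to controls.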
row,Structure (SMILES),cytotoxicity at 10 µM
1,CCN(CC)C1(Cc2cc(-c3ccccn3)on2)COC1,1.41%
2,O=C1Nc2ccccc2/C1=C1\CCCCN1,4.95%
3,COCCNC(=O)CNC(=O)c1nc(Cc2c(Cl)cccc2Cl)no1,5.64%
4,COCCN1C[C@H]2CCN(C(=O)c3cc(C)on3)CC[C@H]2S1(=O)=O,-1.69%
5,O=C(c1ccco1)N1CCC2(CCC(=O)N2Cc2ccncc2)CC1,1.29%
6,CN(C)CCOCC1CN(C(=O)c2cccnc2)Cc2ccnn2C1 (stereo not given),5.57%
7,CCC1=N[C@@]2(CC[C@@H]3CN(C(=O)Nc4ccccc4)C[C@@H]32)C(=O)N1CC,2.93%
8,Cc1occc1C(=O)N1CC(C(=O)N2CCOCC2)C2(CCOCC2)C1 (stereo not given),7.37%
9,COCC(=O)N1CC[C@H]2C[C@@H](c3nnc(C4CC4)o3)O[C@@H]2C1,-6.77%
10,COCC1CN(C(=O)C2=CCCCC2)Cc2cnn(CC3CC3)c21 (stereo not given),3.46%
11,COc1ccc(Nc2nc3c(C)nn(C)c3c(=O)n2C)cc1,-0.103%
12,CSCc1cccc(S(=O)(=O)Nc2cc(C)on2)c1,6.27%
13,COc1ccc(-c2cc3nc(CCNC(=O)C4CC4)nn3cn2)cc1,8.38%
14,CC(=O)N1CCC(C)(c2cc(C(=O)NCC3CC3)nc(C)n2)CC1,2.87%
15,COCCN1CCC(C)(c2cc(O)[nH]n2)CC1,2.02%
16,Cc1ncc(CN)c(-c2cn(C)c3ccccc23)n1,2.97%
17,Cc1ccc(C)c2c(C)c(C(=O)NCC[S+](C)[O-])[nH]c12 (stereo not given),3.03%
18,Cc1ncc(CN(C)C)c(C2CCCN2c2ncccn2)n1 (stereo not given),-0.6%
19,O=C(CCn1c(C(F)(F)F)cc2cccnc21)NC1CCCC1,-14.3%
20,Cc1nc(C)n(CC(=O)N2CCc3ncc(Cl)cc3C2)n1,-18.8%
21,COc1ccccc1C1=NOC(CC2(C(=O)NCCO)CCOCC2)C1 (stereo not given),-26.2%
22,Cc1nc2ccc(C(=O)N3C[C@@H](O)[C@H](N4CCOCC4)C3)cc2[nH]1,-5.81%

row,Structure (SMILES),cytotoxicity at 10 µM
1,Cc1nc(O)c2nnn(C[C@H]3CCCN3C(=O)c3ccc(F)cc3)c2n1,-4.28%
2,CCCc1noc(C(C)N2CC(n3cccn3)C2)n1 (stereo not given),2.13%
3,CN(CC(=O)N(C)C)Cc1ccc(C#N)cc1F,6.56%
4,CC(NC(=O)c1cccc[n+]1[O-])C1CC1 (stereo not given),5.31%
5,CC1COCCN1C(=O)COc1ccc(Oc2ccccn2)cc1 (stereo not given),-8.87%
6,O=C(CCc1ccc(OC(F)(F)F)cc1)N1CCCS1(=O)=O,3.42%
7,CCCNC(=O)CCNC(=O)N1CCC(=Cc2ccccc2)CC1,1.47%
8,COCCNC(=O)N1CCN(c2cc(F)ccc2F)CC1,-5.95%
9,COc1ccnc(NC(Cc2ccccc2)C(=O)N(C)C)n1 (stereo not given),6.39%
10,Cn1ccc(C(=O)N2CCCC(CNS(C)(=O)=O)C2)cc1=O (stereo not given),0.193%
11,Cc1ccccc1CS(=O)(=O)Cc1nc(C2CC2)no1,4.49%
12,CCN(CC)C(=O)CCNC(=O)N(C)Cc1ccc(SC)c(OC)c1,-7.9%
13,CC(C)C(=O)Nc1ccc(C(O)Cn2nc(-c3cccs3)oc2=O)cc1 (stereo not given),-5.31%
14,CC(C)N1CCC(NC(=O)NC2CCOc3ccc(Br)cc32)CC1 (stereo not given),-6.64%
15,CC(=O)NCCCNC(=O)Nc1ccccc1-n1nc(C)cc1C,6.57%
16,CN(Cc1cccc(C#N)c1)S(=O)(=O)N1CCOCC1,6.95%
17,Cc1nccn1-c1cc(CNC(=O)C2CCC(=O)NC2)ccn1 (stereo not given),4.83%
18,Cc1nnc2ccc(N3CCC4(CCOC4)C3)nn12 (stereo not given),4.29%
19,CCC(=O)Nc1cc(Br)cn(C)c1=O,-1.34%
20,FC(F)COc1ccccc1NCc1nnsc1Cl,-2.63%
21,O=C(NCCCc1cccs1)N1CCCCC1CCO (stereo not given),6.06%
22,CCCS(=O)(=O)N1CCCC1c1cccc(N(C)C)c1 (stereo not given),1.62%

row,Structure (SMILES),cytotoxicity at 10 µM
1,CC(C)C(C)NC(=O)CN1CCSCC1 (stereo not given),-0.662%
2,CN(C)c1ccc(CCCNC(=O)NCC(O)c2ccsc2)cc1 (stereo not given),-6.88%
3,CCOCCN1CCN(Cc2nnc(-c3ccco3)o2)CC1,-53.1%
4,COc1cccc(CNC(=O)Nc2ccc3[nH]nnc3c2)c1OC,3.2%
5,Cc1cc(=O)c(C(=O)Nc2cccc(CCN3CCCC3)c2)c[nH]1,7.49%
6,CCC1CCCN(S(=O)(=O)c2cnc3onc(C)c3c2)C1 (stereo not given),4.72%
7,CC(C)(CO)CCCNC(=O)NC1(c2ccccc2F)CC1,9.08%
8,CN(C)C(=O)c1cccn1-c1ccc2c(c1)OCCO2,12.6%
9,CCc1ccc(C(=O)O)cc1S(=O)(=O)Nc1ccc(=O)n(C)c1,11.7%
10,CCOc1cc(C(=O)NS(C)(=O)=O)cc(-c2ccccc2)c1OC,12.5%
11,CC(C)c1nncn1CCNC(=O)c1c(O)cc(F)cc1F,-1.99%
12,Cc1ccc2c(c1)OC(C)CN2C(=O)CCc1cscn1 (stereo not given),-48.5%
13,CC(C)NC(=O)COc1nc(C(C)(C)C)no1,-7.48%
14,CC(C)Cc1cc(C(=O)NCCc2ccc(S(C)(=O)=O)cc2)[nH]n1,-8.93%
15,Cc1cccc(C(=O)N2CCn3cc(CNC(=O)CC4CC4)nc3C2)n1,-78.4%
16,O=C(c1ccco1)N1CCCn2cnc(COCC3CC3)c2C1,-75.9%
17,c1ccc2c(c1)CN(c1ncnc3sc4c(c13)CCNC4)CCO2,5.08%
18,Cc1cc(C(F)(F)F)nc(CCNC(C)Cn2cncn2)n1 (stereo not given),12%
19,CN1CCN([C@H]2CCN(C(=O)c3nn(C)cc3Cl)C[C@H]2CCCO)CC1,-2.86%
20,O=C(O)c1ccccc1C1CCN(Cc2ccc(-c3cc[nH]n3)o2)C1 (stereo not given),-10.2%
21,Cc1cnccc1N1CCN(C(=O)C2CC3(CCNCC3)CN2)CC1 (stereo not given),-13.7%
22,O=C(Cc1cccnc1)NC1CCCN(CCCc2ccccc2)C1 (stereo not given),11.5%

row,Structure (SMILES),cytotoxicity at 10 µM
1,CNc1nc(C(=O)N2CCn3nc(C(=O)OC)cc3C2)cs1,-8.61%
2,O=C(C1CCCN(C2CCOCC2)C1)N1Cc2ccccc2C1 (stereo not given),2.49%
3,C[C@@H]1CN(Cc2cc3ccccc3n2C)CC[C@@]1(O)C1CC1,-2.07%
4,COc1cc(C)cc(C(C(=O)O)N2CCN(C3CCCC3)CC2)c1OC (stereo not given),-4.27%
5,CN(C)CCC1CCCCN1Cc1cnc(-c2ccccn2)nc1 (stereo not given),3.74%
6,Cc1cnc(C(=O)N(C)Cc2nc(-c3ccccn3)no2)cn1,3.42%
7,CCN(CC)C(=O)[C@@H]1C[C@H](N)CN1c1noc(-c2ccccc2)n1,-49.8%
8,Cc1cc(C)n(CC(C)NCCn2nc(C)c(Cl)c2C)n1 (stereo not given),-5.44%
9,O=C(c1cn(CCN2CCCCC2)nn1)N1CCCO1,5.87%
10,Cc1nc[nH]c1-c1nccn1CCN(C)S(C)(=O)=O,-6.03%
11,Cc1nonc1CN(C)Cc1nc(-c2cccc(F)c2F)oc1C,-2.71%
12,CSc1nccc(N2CCC(NCc3nc(C)cc(C)n3)CC2)n1,3.41%
13,CC(=O)c1cc(CN2C[C@@H](CN3CCC(O)CC3)[C@@H](CO)C2)n(C)c1,7.58%
14,COc1ccc([C@@H]2CN(C(=O)Cc3cccs3)C[C@H]2NC(C)=O)cc1,-1.16%
15,COc1ccc(F)c(CN2CC(=O)N(c3ccccc3C)CC2C)c1 (stereo not given),-0.757%
16,O=C(O)c1cc(-c2ccc3c(c2)OCO3)cc(S(=O)(=O)NC2CC2)c1,2.8%
17,CC(C)O[C@H]1CN(Cc2cnc3c(-c4ccccc4)cnn3c2)C[C@@H]1O,3.45%
18,CCN(CC)c1ccc(-c2ccc(C)c(S(N)(=O)=O)c2)nn1,-7.99%
19,COc1cc(N2CCC(c3nccn3Cc3ccccn3)CC2)ncn1,-14.2%
20,CCN1CC2(CCN(C(=O)C3CSC(C)(C)C(=O)N3)CC2)CC1=O (stereo not given),1.72%
21,O=C(c1cn2ccsc2n1)N1CCOCC(O)(CN2CCCC2)C1 (stereo not given),4.6%
22,COC(=O)NCc1cc2n(n1)CCCN(C(C)=O)C2,-2.26%

row,Structure (SMILES),cytotoxicity at 10 µM
1,Cn1ccnc1CC1CCCN(Cc2noc(C3CC3)n2)C1 (stereo not given),-5.68%
2,Cc1cccc(-n2c(C)cc(C(=O)NS(C)(=O)=O)c2C)c1,-4.08%
3,Cc1ccc(NC2CCN(C(=O)c3cc(C)sc3C)CC2)nn1,-5.59%
4,Fc1ccc(-c2nnc(CN3CCCC3Cn3cncn3)o2)cc1 (stereo not given),-10.5%
5,Cc1cc(C2CCCN2Cc2ccn(C)c(=O)c2)no1 (stereo not given),-9.03%
6,Cc1nc2ccccc2c(=O)n1CCC(=O)N1CCNC(=O)C1,-19%
7,c1ccc(-c2cnc(CN3CCn4c(nnc4C4CC4)C3)o2)cc1,-7.67%
8,CCOc1ncccc1NC(=O)NCC(O)c1ccccc1OC (stereo not given),-8.36%
9,Cc1nc2ccccc2nc1CN1CCCC1Cn1cncn1 (stereo not given),-1.28%
10,CN(Cc1ccsc1)C(=O)CS(=O)(=O)Cc1ccc(Cl)c(Cl)c1,-0.987%
11,COc1cccc(CN2CCCC3(CCN(C(=O)N4CCCC4)C3)C2)c1 (stereo not given),-4.34%
12,Cc1ccc(N2CCC3(CC2)CCN(C2CCOC2)CC3)nn1 (stereo not given),7.67%
13,CN(C)C(=O)[C@@H]1CCO[C@@H]2CCN(c3ncccn3)C[C@@H]21,8.31%
14,Cn1cc(CN2CCCC23CCN(Cc2nccn2C)CC3)cn1,-5.64%
15,CC(C)NC(=O)C1CCC2(CCN(Cc3cnn(C)c3)CC2)CO1 (stereo not given),9.67%
16,Fc1cnc(N2CC[C@@H]3CN(Cc4ccncc4)CCO[C@@H]3C2)nc1,5.38%
17,Cc1nn(C)c(C)c1S(=O)(=O)N1C[C@@H]2C[C@@H](C)O[C@@H]2C1,0.788%
18,O=C(c1ccco1)N1CCOCC2(CCN(C3CCOCC3)C2)C1 (stereo not given),3.07%
19,Cc1ncccc1NC(=O)[C@@H]1C[C@@H]2CCN(Cc3cccs3)C[C@H]2O1,-72.9%
20,Cn1cnc2c1C(COCc1ccccc1)N(Cc1cccnc1)CC2 (stereo not given),9.61%
21,c1cncc(C[C@H]2[C@H](N3CCOCC3)CCN2Cc2nccs2)c1,8.82%
22,CC(C)n1nc(Cn2cccn2)c2c1CN(CC1CCOC1)C2 (stereo not given),7.13%
